Data: ChEMBL document CHEMBL1833898, “Dual pro-drugs of 2'-C-methyl guanosine monophosphate as potent and selective inhibitors of hepatitis C virus” (Bioorg Med Chem Lett, 2011)
pEC50: −log10 of the molar value. Active and inactive are the calls of the source. The rule behind the calls is not given here.

How the values were obtained:
[1] = Cytotoxicity against human HuH7 cells; format: cell-based, Huh-7
Hepatitis C virus [2] = assay: Antiviral activity against Hepatitis C virus subtype 1b replicon in by replicon assay in presence of adenosine deaminase inhibitor pentostatin; format: functional, organism-based; details: Hepacivirus hominis; genotype 1b
Outline: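 Genotype 1b replicon in HUH7 cells, 48 h compound exposure, run with and without the adenosine/adenylate deaminase inhibitor pentostatin.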

Hepatitis C virus [3] = assay: Antiviral activity against Hepatitis C virus subtype 1b replicon in human HuH7 cells after 48 hrs by subgenomic replicon assay; format: functional, organism-based, Hepacivirus hominis; details: genotype 1b, Huh-7, 48 h
[4] = Prodrug conversion of the compound after 24 hrs using UV spectroscopic analysis in presence of adenosine deaminase; format: ADME
Outline: (§1)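 Nucleoside at 44 μM (1 ml, phosphate buffer pH 7.4) with 30 μL adenosine deaminase solution. UV spectra taken at 1 min intervals for 30 min. Conversion judged by the spectrum matching 2'-C-methylguanosine. Reaction followed up to 24 h.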

[5] = Stability of the compound assessed as half life by NMR analysis in presence of carboxypeptidase Y; format: ADME
Outline: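 Incubation with carboxypeptidase Y in acetone-d6 and Trizma buffer pH 7.6. 31P NMR spectra taken every 7 min over 14 h to follow loss of starting material and intermediate formation.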

Huh-7 = assay: Prodrug stability in human HuH7 cell lysates assessed as monophosphate formation at pH 7.6 after every 1 hr for 11 hrs by NMR assay; format: ADME, cell-based, Lysate; details: huh-7, pH 7.6, 11 h
Outline: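 HuH7 cell lysate (10^7 cells) in acetone-d6 and Trizma buffer pH 7.6 at 37 °C. 31P NMR taken every 1 h for 11 h. Monophosphate identified by a signal at the shift of an authentic monophosphate.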

[6] = Prodrug conversion of the compound using UV spectroscopic analysis in presence of adenosine deaminase; format: ADME; outline: as §1

SMILES | pEC50 (Hepatitis C virus [3]) | Drug metabolism [4] | Drug metabolism [6] | CC50 [1] [µM] | Activity (Hepatitis C virus [2]) | EC90 (Hepatitis C virus [3]) [µM] | half-life [5] [h] | Drug metabolism (Huh-7)
CCOc1nc(N)nc2c1ncn2[C@@H]1O[C@H](COP(=O)(N[C@@H](C)C(=O)OCC(C)(C)C)Oc2cccc3ccccc23)[C@@H](O)[C@@]1(C)O (stereo not given in full) | 8.10 |  |  | 10 | inactive | 0.032 |  | 
C[C@H](NP(=O)(OC[C@H]1O[C@@H](n2cnc3c(NCc4ccccc4)nc(N)nc32)[C@](C)(O)[C@@H]1O)Oc1cccc2ccccc12)C(=O)OCC(C)(C)C (stereo not given in full) | 6.10 |  |  | 15 | inactive | 2.7 |  | 
CCOc1nc(N)nc2c1ncn2[C@@H]1O[C@H](COP(=O)(N[C@@H](C)C(=O)OC(C)C)Oc2cccc3ccccc23)[C@@H](O)[C@@]1(C)O (stereo not given in full) | 6.85 |  |  | 40 | inactive |  | 4 | 
CNc1nc(N)nc2c1ncn2[C@@H]1O[C@H](COP(=O)(N[C@@H](C)C(=O)OCC(C)(C)C)Oc2cccc3ccccc23)[C@@H](O)[C@@]1(C)O (stereo not given in full) | 7.46 |  |  | 38 | inactive | 0.103 |  | 
C[C@H](NP(=O)(OC[C@H]1O[C@@H](n2cnc3c(Cl)nc(N)nc32)[C@](C)(O)[C@@H]1O)Oc1cccc2ccccc12)C(=O)OCC(C)(C)C (stereo not given in full) | 7.92 |  |  | 16 | inactive | 0.028 |  | 
COc1nc(N)nc2c1ncn2[C@@H]1O[C@H](COP(=O)(N[C@@H](C)C(=O)OCC(C)(C)C)Oc2cccc3ccccc23)[C@@H](O)[C@@]1(C)O (stereo not given in full) [BMS-986094] |  |  |  |  | inactive | 0.038 |  | 
CSc1nc(N)nc2c1ncn2[C@@H]1O[C@H](COP(=O)(N[C@@H](C)C(=O)OCC(C)(C)C)Oc2cccc3ccccc23)[C@@H](O)[C@@]1(C)O (stereo not given in full) | 7.43 |  |  | 41 | inactive | 0.16 |  | 
C[C@H](NP(=O)(OC[C@H]1O[C@@H](n2cnc3c(NCCc4ccccc4)nc(N)nc32)[C@](C)(O)[C@@H]1O)Oc1cccc2ccccc12)C(=O)OCC(C)(C)C (stereo not given in full) | 6.57 |  |  | 42 | inactive | 1.3 |  | 
CCOc1nc(N)nc2c1ncn2[C@@H]1O[C@H](COP(=O)(N[C@@H](C)C(=O)OC2CCCCO2)Oc2cccc3ccccc23)[C@@H](O)[C@@]1(C)O (stereo not given in full) | 7.10 |  |  | 47 | inactive |  |  | 
CCOc1nc(N)nc2c1ncn2[C@@H]1O[C@H](COP(=O)(N[C@@H](C)C(=O)O[C@@H](C)c2ccccc2)Oc2cccc3ccccc23)[C@@H](O)[C@@]1(C)O (stereo not given in full) | 7.07 |  |  | 12 | inactive |  |  | Active
CCOc1nc(N)nc2c1ncn2[C@@H]1O[C@H](COP(=O)(N[C@@H](C)C(=O)OCc2ccccc2)Oc2cccc3ccccc23)[C@@H](O)[C@@]1(C)O (stereo not given in full) | 7.40 |  |  | 11 | inactive |  |  | 
CCOc1nc(N)nc2c1ncn2[C@@H]1O[C@H](COP(=O)(N[C@H](C(=O)OCC(C)(C)C)C(C)C)Oc2cccc3ccccc23)[C@@H](O)[C@@]1(C)O (stereo not given in full) | 6.77 |  |  | 24 | inactive |  |  | 
CCOc1nc(N)nc2c1ncn2[C@@H]1O[C@H](COP(=O)(N[C@@H](C)C(=O)OCc2ccc(F)cc2F)Oc2cccc3ccccc23)[C@@H](O)[C@@]1(C)O (stereo not given in full) | 7.47 |  |  | 17 | inactive |  |  | 
COCCCOc1nc(N)nc2c1ncn2[C@@H]1O[C@H](COP(=O)(N[C@@H](C)C(=O)OCC(C)(C)C)Oc2cccc3ccccc23)[C@@H](O)[C@@]1(C)O (stereo not given in full) | 7.37 |  |  | 31 | inactive | 0.12 |  | 

Second part, led by results:

pEC50 (Hepatitis C virus [3]) | Drug metabolism [4] | Drug metabolism [6] | SMILES | CC50 [1] [µM] | Activity (Hepatitis C virus [2]) | EC90 (Hepatitis C virus [3]) [µM] | half-life [5] [h] | Drug metabolism (Huh-7)
4.96 | Not Active |  | CSc1nc(N)nc2c1ncn2[C@@H]1O[C@H](CO)[C@@H](O)[C@@]1(C)O | > 100 |  |  |  | 
5.03 |  |  | CC(C)Oc1nc(N)nc2c1ncn2[C@@H]1O[C@H](CO)[C@@H](O)[C@@]1(C)O | > 100 |  |  |  | 
4.92 |  |  | COCCCOc1nc(N)nc2c1ncn2[C@@H]1O[C@H](CO)[C@@H](O)[C@@]1(C)O | > 100 |  |  |  | 
5.07 |  |  | C[C@@]1(O)[C@H](O)[C@@H](CO)O[C@H]1n1cnc2c(Cl)nc(N)nc21 | > 100 |  |  |  | 
7.64 |  |  | CC(C)Oc1nc(N)nc2c1ncn2[C@@H]1O[C@H](COP(=O)(N[C@@H](C)C(=O)OCC(C)(C)C)Oc2cccc3ccccc23)[C@@H](O)[C@@]1(C)O (stereo not given in full) | 11 | inactive | 0.065 |  | 
4.62 |  |  | C[C@@]1(O)[C@H](O)[C@@H](CO)O[C@H]1n1cnc2c(NCCc3ccccc3)nc(N)nc21 | > 100 |  |  |  | 
5.34 |  |  | COc1nc(N)nc2c1ncn2[C@@H]1O[C@H](CO)[C@@H](O)[C@@]1(C)O [BETA-2'-C-METHYL-6-O-METHYL GUANOSINE] | > 100 |  |  |  | 
4.52 |  |  | C[C@@]1(O)[C@H](O)[C@@H](CO)O[C@H]1n1cnc2c(NCc3ccccc3)nc(N)nc21 |  |  |  |  | 
5.06 |  | Active | CCOc1nc(N)nc2c1ncn2[C@@H]1O[C@H](CO)[C@@H](O)[C@@]1(C)O | > 100 |  |  |  | 
4.89 | Not Active |  | CNc1nc(N)nc2c1ncn2[C@@H]1O[C@H](CO)[C@@H](O)[C@@]1(C)O | > 100 |  |  |  | 
 |  | Active | C[C@@]1(O)[C@H](O)[C@@H](CO)O[C@H]1N1C=NC2C(=O)NC(N)=NC21 (stereo not given in full) |  |  |  |  | 
